Experiments:
[1] = molecular target: T1, Cytochrome P450 1A2 (Homo sapiens, UniProt P05177); assay: ChEBML_1679936
T1 sequence (P05177 whole entry): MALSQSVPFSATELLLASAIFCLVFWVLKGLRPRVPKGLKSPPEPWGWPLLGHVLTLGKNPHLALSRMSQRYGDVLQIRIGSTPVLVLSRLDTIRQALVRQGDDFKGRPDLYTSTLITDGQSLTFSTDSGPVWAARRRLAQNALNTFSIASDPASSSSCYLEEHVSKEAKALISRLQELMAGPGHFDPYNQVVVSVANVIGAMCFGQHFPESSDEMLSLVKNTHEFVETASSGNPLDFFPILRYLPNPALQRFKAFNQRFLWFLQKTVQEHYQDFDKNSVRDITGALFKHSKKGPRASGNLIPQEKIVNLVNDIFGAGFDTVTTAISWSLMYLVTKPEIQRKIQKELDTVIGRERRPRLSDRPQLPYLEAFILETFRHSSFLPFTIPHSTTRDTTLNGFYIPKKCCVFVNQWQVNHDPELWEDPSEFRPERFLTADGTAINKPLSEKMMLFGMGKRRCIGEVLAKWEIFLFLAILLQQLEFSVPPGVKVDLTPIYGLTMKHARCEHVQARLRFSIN
Text: Induction of CYP1A2 in cryopreserved human hepatocytes measured after 48 hrs

[2] = molecular target: T2, Muscarinic acetylcholine receptor M4 (Homo sapiens, UniProt P08173); assay: ChEBML_1679899
T2 sequence (P08173 whole entry): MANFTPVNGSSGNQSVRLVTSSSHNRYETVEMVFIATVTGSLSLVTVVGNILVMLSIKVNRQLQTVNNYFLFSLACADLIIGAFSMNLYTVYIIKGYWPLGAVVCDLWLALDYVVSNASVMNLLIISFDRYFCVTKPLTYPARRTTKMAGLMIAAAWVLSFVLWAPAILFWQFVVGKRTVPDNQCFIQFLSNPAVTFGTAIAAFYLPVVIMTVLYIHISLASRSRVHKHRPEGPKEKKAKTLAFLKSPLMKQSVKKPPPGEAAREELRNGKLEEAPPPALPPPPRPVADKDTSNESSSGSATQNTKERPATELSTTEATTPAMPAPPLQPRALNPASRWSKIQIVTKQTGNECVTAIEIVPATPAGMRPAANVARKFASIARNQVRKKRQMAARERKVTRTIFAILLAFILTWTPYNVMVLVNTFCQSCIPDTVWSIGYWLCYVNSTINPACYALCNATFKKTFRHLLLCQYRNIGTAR
Text: (§1) Positive allosteric modulation of human M4 receptor expressed in CHO cells coexpressing Gqi5 assessed as increase in acetylcholine-induced calcium mobilization

[3] = molecular target: T2, Muscarinic acetylcholine receptor M4; assay: as §1
Procedure, shortened: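 Calcium mobilization in CHO cells expressing hM4 with Gqi5. Compound added in presence of a fixed EC20 concentration of acetylcholine. Values are means of three independent experiments, each run in triplicate.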

Row | EC50 [2] [nM] | EC50 [3] [nM] | Structure (SMILES) | further results
1 | – | – | Cc1nnc2sc(C(=O)NCc3ccc(-c4cccnc4F)cc3)c(N)c2c1C | EC50 [1]: > 50000 nM
2 | 776 | – | Cc1cc(-c2ccc(CNC(=O)c3sc4nnc(C)c(C)c4c3N)cc2)cnc1F | –
3 | – | 49 | Cc1nnc2sc(C(=O)NCc3ccc(-c4ccnc(F)c4)cc3)c(N)c2c1C | –
4 | 63.1 | – | Cc1nnc2sc(C(=O)NCc3ccc(-c4cccnc4)cc3)c(N)c2c1C | –
5 | – | 26.9 | Cc1nnc2sc(C(=O)NCc3ccc(-c4ccncc4)cc3)c(N)c2c1C | –
6 | – | 100 | Cc1nnc2sc(C(=O)NCc3ccc(-c4cnccn4)cc3)c(N)c2c1C | –
